Rad51 HR inh: blocks human Rad51 in homologous recombination; hRad51 DNA strand exchange, fluorescence dequenching; Q06609; AID 1385; inhibition, % at 10 µM; actives 0.085% (n = 200,000);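 active = inhibition above 40% at the single screening dose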
Target sequence (Q06609 whole entry, looked up): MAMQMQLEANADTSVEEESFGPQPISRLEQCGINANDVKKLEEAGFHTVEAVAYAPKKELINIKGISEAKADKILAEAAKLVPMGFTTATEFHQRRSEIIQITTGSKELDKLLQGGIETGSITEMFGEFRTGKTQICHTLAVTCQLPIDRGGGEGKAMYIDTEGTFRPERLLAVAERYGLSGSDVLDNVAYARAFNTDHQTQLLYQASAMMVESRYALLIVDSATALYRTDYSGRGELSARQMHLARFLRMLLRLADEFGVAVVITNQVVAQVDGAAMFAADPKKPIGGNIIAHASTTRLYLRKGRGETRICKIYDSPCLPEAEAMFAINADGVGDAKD
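System: human Rad51 nucleoprotein filaments preassembled on unlabelled ssDNA. Reagent: labelled 47-mer dsDNA for strand exchange. Schedule: 30-min compound preincubation and 15-min exchange, both room temperature. Measured by: FRET fluorescence dequenching, excitation 485 nm, emission 520 nm. Read-out: Fluorescence-based percent inhibition, control- and blank-normalised. Benchmarks: plate controls and plate blanks.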
L major viab: inhibitors of Leishmania major promastigote growth; Leishmania major promastigotes, resazurin fluorescence viability; inhibition, % at 10 µM; actives 9% (n = 200,000);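 also: promastigotes grown with compound for 44 hours at 28 °C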
Arbovirus inh: antivirals against arbovirus infection | arbovirus infection cell-based antiviral screen | inhibition, % at 10 µM | actives 0.37% (n = 200,000); in the data active = inhibition above about 30%
PKD1 kinase inh: blocks activity of human protein kinase D1. Q15139. PKD1 kinase fluorescence polarization assay. inhibition, % (no concentration beside the values). actives 0.056% (n = 200,000)
CHOP inh: blocks CHOP induction under ER stress; CHO-K1 CHOP-promoter luciferase, tunicamycin-induced, 15-18 h; inhibition, % at 10 µM; actives 3.8% (n = 220,000);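 active = compounds that reduced the stress-induced luciferase reporter signal by more than about 70% of percent inhibition, limit read from the data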
Wee1 stabilizer: inhibitors of human Wee1 degradation | HeLa Luc-Wee1K328M stability, luciferase luminescence; 100% = proteasome inhibitor MG132 effect | actives 1.2% (n = 220,000) | reporter increase, % at 5 µM;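 active = activation above the mean of all tested compounds plus 3 SD, set per screening run, cut at about 8.8% in these data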;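 also: cells exposed to compound for 20 h before luminescence read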
Of the large screens only hits and unclear results are named; the others gave an inactive call. Only some compounds are listed: those with a hit (about 12% of all), similar ones and a draw of the others. Rule as the data show it, unless noted: active = inhibition above about 50%; inactive = the rest.

CNS(=O)(=O)c1ccc(N2CCCC2)c([N+](=O)[O-])c1	none
O=C(CNC(=O)c1ccc(S(=O)(=O)N2CCCC2)cc1)N/N=C/c1ccco1	none
COc1ccc(OC)c(C2CC(=O)Nc3c2c(=O)[nH]c2ncnn32)c1 (stereo not drawn)	none
Cc1nn(-c2ccccc2)c(C)c1/C=N/Nc1nc2ccccc2[nH]1	L major viab 100
Cn1cc(C(=O)NC2C3CC4CC(C3)CC2C4)cn1 (stereo not drawn)	none
O=C(Nc1cc(Cl)cc(Cl)c1)c1ccc(Cn2c(=O)[nH]c3ccsc3c2=O)cc1	CHOP inh 94.2
Cc1nccn1CC(=O)N/N=C/c1cccc(O)c1	L major viab 61
Oc1ccc(CN2CCC(Cc3ccccc3)CC2)c2cccnc12	L major viab 100.6
COc1ccc(CCNC(=O)C(=O)N/N=C/c2cccs2)cc1OC	none
c1ccc(-c2nc3ccccc3[nH]2)nc1	none (no result: Rad51 HR inh)
COc1ccc(OC)c(/C=N/NC(=O)CNC(=O)c2ccc(S(=O)(=O)N3CCOCC3)cc2)c1	L major viab 65
CCc1ccc(NC(=O)CCn2ccnc2C)cc1	none
Fc1ccc2c(c1)C(c1ccncc1)=NNC(c1ccccc1)=N2	none
O=C(NCc1ccco1)c1sc2cc(F)ccc2c1Cl	none
CCOc1ccc(C(=O)Oc2ccc(NC(C)=O)cc2)cc1	CHOP inh 83
CCCCN(c1ccccc1)S(=O)(=O)c1cccc2cccnc12	none (no result: L major viab, Arbovirus inh, PKD1 kinase inh)
CC(C)CCNC(=O)CN(Cc1cccs1)C(=O)CCC(=O)Nc1nccs1	none
O=C(CN1CCOCC1)Nc1cc([N+](=O)[O-])ccc1Cl	none
COc1ccc(NC(=S)N(CCCN2CCCC(C)C2)Cc2cccs2)cc1 (stereo not drawn)	L major viab 95
Cc1ccc(/C=N\NC(=O)/C(=C\Nc2nccc(C)n2)NC(=O)c2ccccc2)cc1	none (no result: L major viab, Arbovirus inh, PKD1 kinase inh)
CC1C/C(=C/c2cccn2C)C(=O)/C(=C/c2cccn2C)C1 (stereo not drawn)	L major viab 86
COC(=O)c1ccc(NC(=O)CCOc2ccccc2)cc1	none
CC(=O)c1cc(-c2ccc(F)cc2)n(CCC(=O)Nc2cccc(C)n2)c1C	none
COc1ccc(C(=O)Oc2ccc(C(=S)N3CCCC3)cc2)cc1OC	CHOP inh 93
CC1=Nc2cc([N+](=O)[O-])ccc2NC(C)(C)C1	none
COC(=O)c1ccc(COc2ccccc2/C=C(\C#N)C(=O)Nc2c(C)cccc2C)cc1	L major viab 98 (no result: Rad51 HR inh)
O=C(NCCN1CCOCC1)c1ccc([N+](=O)[O-])cc1[N+](=O)[O-]	L major viab 71
CC(C)S(=O)(=O)c1csc(NC(=O)Nc2ccc(Cl)cc2)c1	none (no result: L major viab, Arbovirus inh, PKD1 kinase inh)
CCC(c1nnnn1Cc1ccc2c(c1)OCO2)N1CCN(c2ccc(OC)cc2)CC1 (stereo not drawn)	L major viab 70.7
Cc1cc(C)c(S(=O)(=O)N2CCCOC2CNC(=O)C(=O)NCc2ccncc2)c(C)c1 (stereo not drawn)	none
CCOC(=O)c1c(C)[nH]c(C(=O)CSc2ccccc2)c1C	none
Cc1nc2ccc(-c3nc4ccccc4o3)cc2[nH]1	L major viab 72.1
O=C(Cn1cnc([N+](=O)[O-])n1)N/N=C/c1ccc2ccccc2c1	L major viab 96.2
COc1cc2c(cc1C1NC(=S)NC(C)=C1C(N)=O)CCCC2 (stereo not drawn)	none
CCC/C(O)=C1\C(=O)CCCC1=NCCc1c(C)[nH]c2ccc(OC)cc12	none
O=C(Nc1ccccc1)Oc1cccc(Br)c1	none (no result: Rad51 HR inh, L major viab, Arbovirus inh, PKD1 kinase inh)
COc1cc(C=C(c2nc3ccccc3s2)c2nc3ccccc3s2)cc(OC)c1O	L major viab 95 (no result: Rad51 HR inh)
COc1ccc(/C=N/Nc2cc(C)nc(N)n2)cc1	L major viab 60.4
C=C(C)C1(O)OC(=O)C=C1OC (stereo not drawn)	none
CSCCC(Nc1ccc(S(=O)(=O)N2CCOCC2)cc1[N+](=O)[O-])C(=O)OCC(=O)NCC(C)C (stereo not drawn)	L major viab 65
Cc1ccccc1NC(=O)C1CC(=O)N(c2ccc3c4c(cccc24)CC3)C1 (stereo not drawn)	none
O=C(N/N=C/c1ccc2cccnc2c1)c1nc2ccccc2c(=O)[nH]1	none (no result: L major viab, Arbovirus inh, PKD1 kinase inh)
O=C(CNc1cccc2ccccc12)N/N=C/c1ccc([N+](=O)[O-])o1	L major viab 99.5
CN(C)CCCN(Cc1ccccc1)C(=S)NCc1ccccc1	L major viab 86
CCNC(=O)NC(=O)COc1ccccc1C#N	none
O=C(NC(=S)NCCC1=CCCCC1)c1ccccc1Br	Arbovirus inh 37.3
CC1(C)C(=O)OC(c2cccs2)C(C)(C)C1=O (stereo not drawn)	none
Cn1ccc(=S)c2ccccc21	L major viab 88
CCc1cccc(C)c1NC(=S)NCc1ccc2[nH]c(C)cc2c1	L major viab 93
CC(C)(C)n1nnnc1C(c1cccs1)N(Cc1ccccc1)Cc1ccco1 (stereo not drawn)	none
CCOC(=O)c1nnn(-c2nc(N3CCCC3)nc(N3CCCC3)n2)c1-c1ccccc1	CHOP inh 89 (no result: Rad51 HR inh)
O=C(NNC(=O)C12CC3CC(CC(C3)C1)C2)c1cnccn1	L major viab 89
COc1cccc(/C=N/Nc2nc3ccccc3[nH]2)c1OC	none (no result: L major viab, Arbovirus inh, PKD1 kinase inh)
COc1ccc(-c2csc(-c3ccc(C(=O)O)cc3)n2)cc1	Wee1 stabilizer 10
O=C(CNc1ccccc1OC(F)F)N1CCc2ccccc21	none
Cc1ccc(NC2=C(N3CCCCC3)C(=O)c3ccccc3C2=O)cc1	L major viab 97
C=CCc1cccc(/C=N/NC(=O)CNc2ccccc2)c1O	CHOP inh 89
CCOC(=O)CN1C(=O)S/C(=C/c2ccc3c(c2)n(C)c(=O)n3C)C1=O	L major viab 69
Cc1ccc(Cl)cc1NC(=O)c1cccc(OC(F)F)c1	none
COc1ccc(Cn2ccnc2)cc1Br	L major viab 71
O=C(c1ccc(F)cc1)c1ccc(N2CCCC2)cc1	none
CCOc1ccccc1N1CCN(Cc2cccc(OC)c2O)CC1	none

Bioassay records: PubChem, several laboratories
